For assay [1], the system named is Brugia pahangi. As to the kind of experiment: anti-filarial Activity was measured against Brugia pahangi in jirds at 100 mg/kg/day(5 days) dose. The assay is classed as functional. A digest of the protocol:
(§1)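 Jirds with established B. pahangi or A. viteae infections were given drug once daily for 5 days by subcutaneous injection, at the maximum tolerated dose and, where supply allowed, graded lower doses. Tolerance was first checked in noninfected jirds with a single 200 mg/kg oral or subcutaneous dose, watching 72 h for excessive weight loss or death. Macrofilarial suppression was the read-out.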

Assay [2] relates to Brugia pahangi. As to the kind of experiment: anti-filarial Activity was measured against Brugia pahangi in jirds at 12.5 mg/kg/day(5 days) dose. The assay is classed as functional. In short, it runs like this: as §1
The test system of assay [3] is Brugia pahangi. As to the kind of experiment: anti-filarial Activity was measured against Brugia pahangi in jirds at 25 mg/kg/day(5 days) dose. It is filed as functional. In short, it runs like this:
as §1

The test system of assay [4] is Onchocerca gutturosa. Description: Mean motility score for treated Onchocerca gutturosa involving LLCMK2 feeder cells at a concentration of 3.05*10e-9 M at 0.5 h. The assay is classed as functional. A digest of the protocol: (§2)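 One male O. gutturosa per well over LLCMK2 feeder cells in MEM with 10% heat-inactivated FCS, antibiotics and bicarbonate, 5% CO2; compound introduced in DMSO (≤0.016%, equal DMSO in controls). Motility scored 0 (immotile) to 10 (maximal control activity) every 30 min to 4.5 h, then at 1, 2, 3, 4 and 7 days.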

In assay [5] the test system is Onchocerca gutturosa. Description: Colorimetric quantification of male Onchocerca gutturosa viability, expressed as % inhibition of formazan formation at 1.94*10e-7M conc. by using tetrazolium Dye MTT assay. The assay is classed as functional. A digest of the protocol:
(§3)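 Single intact male O. gutturosa, cultured with LLCMK2 feeder cells in MEM + 10% heat-inactivated FCS (5% CO2), drug added from DMSO (≤0.016% DMSO in controls). MTT read after 168 h: worm in 0.5 mg/mL MTT, 30 min at 36.5 °C, formazan solubilized in DMSO 1 h at room temperature, absorbance 490 nm vs DMSO blank.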
On the technique in general: Tetrazolium dyes change colour on reduction, which living cells bring about.

The test system of assay [6] is Onchocerca gutturosa. As to the kind of experiment: Mean motility score for treated Onchocerca gutturosa involving LLCMK2 feeder cells at a concentration of 5*10e-5 M at 1 h. It is filed as functional. A digest of the protocol: (§4)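 Single male O. gutturosa worms (obtained following abattoir slaughter) per well in Eagle's MEM with 10% heat-inactivated fetal calf serum, penicillin, streptomycin, amphotericin B and bicarbonate, over LLCMK2 feeder cells, 5% CO2 in air. Drug dissolved in DMSO; controls received matched DMSO ≤0.016%. Motility scored 0 (immotile) to 10 (maximum control activity) every 30 min to 4.5 h, then days 1, 2, 3, 4, 7.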

The test system of assay [7] is Onchocerca gutturosa. Description: Mean motility score for treated Onchocerca gutturosa involving LLCMK2 feeder cells at a concentration of 5*10e-5 M at 168 h(O = IMMOTILE). It is filed as functional. A digest of the protocol: as §4
Assay [8] concerns Onchocerca gutturosa. Description: Mean motility score for treated Onchocerca gutturosa involving LLCMK2 feeder cells at a concentration of 5*10e-5 M at 24 h. It is filed as functional. A digest of the protocol:
as §4

For assay [9], the system named is Onchocerca gutturosa. As to the kind of experiment: Mean motility score for treated Onchocerca gutturosa involving LLCMK2 feeder cells at a concentration of 5*10e-5 M at 4.5 h. It is filed as functional. A digest of the protocol:
as §4

In assay [10] the test system is Onchocerca gutturosa. Description: Mean motility score for treated Onchocerca gutturosa involving LLCMK2 feeder cells at a concentration of 5*10e-5 M at 72 h. The assay is classed as functional. A digest of the protocol: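 Single male O. gutturosa worms per well in Eagle's MEM with 10% heat-inactivated fetal calf serum, antibiotics and bicarbonate, over LLCMK2 feeder cells, 5% CO2 in air. Test chemical dissolved in DMSO and diluted into medium; control wells got matched DMSO not exceeding 0.016%. Motility scored 0 (immotile) to 10 (maximum control motility) every 30 min for 4.5 h, then at 1, 2, 3, 4 and 7 days.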

Assay [11] concerns Onchocerca gutturosa. Description: Mean motility score for treated Onchocerca gutturosa involving LLCMK2 feeder cells at a concentration of 1.21*10e-8M at 2 h. It is filed as functional. A digest of the protocol:
as §2

Assay [12] has as its system Onchocerca gutturosa. Description: Mean motility score for treated Onchocerca gutturosa involving LLCMK2 feeder cells at a concentration of 3.05*10e-9 M at 168 h. It is filed as functional. A digest of the protocol:
as §4

The subject of assay [13] is Onchocerca gutturosa. Description: Mean motility score for treated Onchocerca gutturosa involving LLCMK2 feeder cells at a concentration of 3.05*10e-9 M at 2 h. The assay is classed as functional. In short, it runs like this:
as §4

The subject of assay [14] is Onchocerca gutturosa. As to the kind of experiment: Mean motility score for treated Onchocerca gutturosa involving LLCMK2 feeder cells at a concentration of 3.05*10e-9 M at 3 h. It is filed as functional. A digest of the protocol: as §4
Assay [15] concerns Onchocerca gutturosa. As to the kind of experiment: Mean motility score for treated Onchocerca gutturosa involving LLCMK2 feeder cells at a concentration of 3.05*10e-9 M at 3.5 h. The assay is classed as functional. A digest of the protocol: as §4
Assay [16] deals with Onchocerca gutturosa. Description: Mean motility score for treated Onchocerca gutturosa involving LLCMK2 feeder cells at a concentration of 1.21*10e-8M at 48 h. It is filed as functional. In short, it runs like this: as §2
Assay [17] has as its system Onchocerca gutturosa. As to the kind of experiment: Mean motility score for treated Onchocerca gutturosa involving LLCMK2 feeder cells at a concentration of 1.21*10e-8M at 72 h. It is filed as functional. In short, it runs like this: as §2
Assay [18] deals with Onchocerca gutturosa. As to the kind of experiment: Mean motility score for treated Onchocerca gutturosa involving LLCMK2 feeder cells at a concentration of 1.94*10e-7M at 1 h. The assay is classed as functional. In short, it runs like this: as §2
The test system of assay [19] is Onchocerca gutturosa. As to the kind of experiment: Mean motility score for treated Onchocerca gutturosa involving LLCMK2 feeder cells at a concentration of 1.94*10e-7M at 168 h(O = IMMOTILE). The assay is classed as functional. In short, it runs like this: as §2
Assay [20] relates to Onchocerca volvulus. Description: Mean motility score for treated Onchocerca volvulus excluding LLCMK2 feeder cells at a concentration of 5*10e-5 M at 1 h.
Assay [21] concerns Onchocerca volvulus. As to the kind of experiment: Mean motility score for treated Onchocerca volvulus excluding LLCMK2 feeder cells at a concentration of 5*10e-5 M at 2 h.
The subject of assay [22] is Onchocerca volvulus. Description: Mean motility score for treated Onchocerca volvulus excluding LLCMK2 feeder cells at a concentration of 5*10e-5 M at 24 h.
For assay [23], the system named is Onchocerca volvulus. Description: Mean motility score for treated Onchocerca volvulus excluding LLCMK2 feeder cells at a concentration of 5*10e-5 M at 48 h.
In assay [24] the test system is Onchocerca volvulus. As to the kind of experiment: Mean motility score for treated Onchocerca volvulus excluding LLCMK2 feeder cells at a concentration of 3.1*10e-6 M at 48 h.
The subject of assay [25] is Onchocerca gutturosa. Description: Mean motility score for treated Onchocerca gutturosa involving LLCMK2 feeder cells at a concentration of 1.95*10e-8 M at 72 h. The assay is classed as functional. In short, it runs like this:
as §2

For assay [26], the system named is Onchocerca gutturosa. Description: Colorimetric quantification of male Onchocerca gutturosa viability, expressed as % inhibition of formazan formation at 4.88*10e-8M conc. by using tetrazolium Dye MTT assay. It is filed as functional. A digest of the protocol:
as §3

The test system of assay [27] is Onchocerca gutturosa. As to the kind of experiment: Mean motility score for treated Onchocerca gutturosa involving LLCMK2 feeder cells at a concentration of 4.88*10e-8M at 1 h. It is filed as functional. In short, it runs like this:
as §4

Assay [28] concerns Onchocerca gutturosa. Description: Mean motility score for treated Onchocerca gutturosa involving LLCMK2 feeder cells at a concentration of 4.88*10e-8M at 1.5 h. The assay is classed as functional. A digest of the protocol:
as §4

Assay [29] concerns Onchocerca gutturosa. Description: Mean motility score for treated Onchocerca gutturosa involving LLCMK2 feeder cells at a concentration of 3.1*10e-6 M at 4.5 h. It is filed as functional. A digest of the protocol: as §4
Assay [30] deals with Onchocerca gutturosa. Description: Mean motility score for treated Onchocerca gutturosa involving LLCMK2 feeder cells at a concentration of 3.1*10e-6 M at 72 h. The assay is classed as functional. In short, it runs like this:
as §4

The test system of assay [31] is Onchocerca gutturosa. As to the kind of experiment: Mean motility score for treated Onchocerca gutturosa involving LLCMK2 feeder cells at a concentration of 3.1*10e-6 M at 1 h. The assay is classed as functional. A digest of the protocol:
as §4

In assay [32] the test system is Onchocerca gutturosa. Description: Mean motility score for treated Onchocerca gutturosa involving LLCMK2 feeder cells at a concentration of 3.1*10e-6 M at 24 h. The assay is classed as functional. A digest of the protocol: as §4

This passage reports Suppression, Motility and Inhibition results from ChEMBL document CHEMBL1125672, “2-acetylpyridine thiosemicarbazones. 13. Derivatives with antifilarial activity” (1991).

As to `C/C(=N\NC(S)=Nc1ccccc1N)c1ccccn1`, the results for the Suppression in [1], in assay [2] and in assay [3] were 100%, 16% and 100%, respectively. The Motility in assay [4] amounted to 8.8; in assay [6], 10; in [7] it was 0; in assay [8], 9.5; in assay [9] it was 9.5; in assay [10], 1.6. The Motility is recorded as 3.3 in [11]; 4.5 in assay [12]; 7.5 in assay [13]; 7.5 in assay [14]; 7.3 in assay [15]; 7.3 in assay [16]. Also, the Motility in assay [17] is 6.8; in assay [18], 9.8; in assay [19], 0; in [20] it was 5; in assay [21], 6; in [22] it was 4.4. Besides, the Motility in [23] is on record as 3.6; in [24], 2. The Inhibition (commonly the drop in the measured response relative to a control, in per cent) in assay [5] stood at 84.8%.
As for `C/C(=N\NC(=S)N1CCCCCC1)c1ccccn1`, the Suppression in assay [2] came out at 100%; in assay [3], 84%. The Motility turned out to be 1 in assay [25]; 9 in [27]; 8.5 in assay [28]; 4.8 in assay [6]; 0 in assay [8]; 1.8 in assay [9]. The Motility in assay [10] is recorded as 0; in [29], 9.5; in [30], 0; in [12], 3.5; in [14], 8.8; in assay [15] it was 8.3. The Motility is recorded as 9.8 in [31]; 4 in [32]; 8.4 in assay [20]; 8 in [21]; 1.6 in [22]; 1 in [23]. Moreover, the Motility in assay [24] came to 0.6. The Inhibition in assay [26] came out at 31.7%.
